Measured values reported in ChEMBL document CHEMBL1139384, “First Cdc7 kinase inhibitors: pyrrolopyridinones as potent and orally active antitumor agents. 2. Lead discovery” (J Med Chem, 2009).
Calls of active or inactive are those of the source. The rule behind the calls is not given here.

Experiments:
[1] = Half life in Wistar rat at 20 mg/kg, po administered as single dose; conditions: in vivo
[2] = AUC (0 to infinity) in nu/nu mouse at 10 mg/kg, iv administered as single dose; type: ADME, organism-based; design: dose 10 mg/kg, route intravenous, time infinity; conditions: plasma
How it was run: (§1)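 Single iv or oral dose in 5% dextrose to overnight-fasted animals. Nu/Nu mice: males, 3 per route, saphenous bleeds to 24 h. Han-Wistar rats: males, 3 per route, jugular bleeds to 24 h. Beagle dogs: 2 per sex, iv and po crossover 2 weeks apart, jugular bleeds to 48 h. Plasma by LC/MS/MS; noncompartmental parameters, AUC by linear trapezoid with extrapolation.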

[3] = Cmax in Beagle dog at 5 mg/kg, iv administered as single dose; type: ADME, organism-based, Canis lupus familiaris; design: dose 5 mg/kg, route intravenous; conditions: in vivo
How it was run: as §1

OPM-2 = assay: Antiproliferative activity against human OPM2 cells after 72 hrs by luciferase based assay; type: functional, cell-based; conditions: OPM-2, 72 h
How it was run: (§2)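 Cells seeded at 2500–5000/well in complete medium (RPMI1640, McCoy's or DMEM with 10% FCS, by line); compound added after 24 h, 72 h at 37 °C, 5% CO2.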

[4] = target: Cyclin-dependent kinase 5/CDK5 activator 1 (Homo sapiens, UniProt Q00535); assay: Inhibition of CDK5/p25; type: protein-complex assay
Cyclin-dependent kinase 5/CDK5 activator 1, sequence (Q00535 whole entry): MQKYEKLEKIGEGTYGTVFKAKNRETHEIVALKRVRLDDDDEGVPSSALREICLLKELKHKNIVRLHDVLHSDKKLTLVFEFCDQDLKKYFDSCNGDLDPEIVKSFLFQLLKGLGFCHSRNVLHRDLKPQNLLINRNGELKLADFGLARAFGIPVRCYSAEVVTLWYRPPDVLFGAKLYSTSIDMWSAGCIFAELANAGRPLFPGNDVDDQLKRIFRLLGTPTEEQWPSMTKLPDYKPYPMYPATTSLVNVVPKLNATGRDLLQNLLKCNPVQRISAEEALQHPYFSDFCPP
Cyclin-dependent kinase 5/CDK5 activator 1, sequence (Q15078 whole entry, further chain): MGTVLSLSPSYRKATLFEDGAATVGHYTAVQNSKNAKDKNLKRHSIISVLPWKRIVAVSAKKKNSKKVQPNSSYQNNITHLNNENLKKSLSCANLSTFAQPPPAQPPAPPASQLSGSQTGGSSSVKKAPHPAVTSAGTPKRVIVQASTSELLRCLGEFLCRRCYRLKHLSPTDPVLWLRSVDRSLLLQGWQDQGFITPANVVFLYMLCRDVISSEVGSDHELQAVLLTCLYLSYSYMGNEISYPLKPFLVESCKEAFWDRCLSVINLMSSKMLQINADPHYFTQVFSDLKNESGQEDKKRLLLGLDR

[5] = target: Cell division cycle 7-related protein kinase (Homo sapiens, UniProt O00311); assay: Inhibition of human Cdc7 in human A2780 cells assessed as inhibition of Ser40 phosphorylation of Mcm2 protein after 4 hrs; type: cell-based
Cell division cycle 7-related protein kinase, sequence (O00311 whole entry, looked up): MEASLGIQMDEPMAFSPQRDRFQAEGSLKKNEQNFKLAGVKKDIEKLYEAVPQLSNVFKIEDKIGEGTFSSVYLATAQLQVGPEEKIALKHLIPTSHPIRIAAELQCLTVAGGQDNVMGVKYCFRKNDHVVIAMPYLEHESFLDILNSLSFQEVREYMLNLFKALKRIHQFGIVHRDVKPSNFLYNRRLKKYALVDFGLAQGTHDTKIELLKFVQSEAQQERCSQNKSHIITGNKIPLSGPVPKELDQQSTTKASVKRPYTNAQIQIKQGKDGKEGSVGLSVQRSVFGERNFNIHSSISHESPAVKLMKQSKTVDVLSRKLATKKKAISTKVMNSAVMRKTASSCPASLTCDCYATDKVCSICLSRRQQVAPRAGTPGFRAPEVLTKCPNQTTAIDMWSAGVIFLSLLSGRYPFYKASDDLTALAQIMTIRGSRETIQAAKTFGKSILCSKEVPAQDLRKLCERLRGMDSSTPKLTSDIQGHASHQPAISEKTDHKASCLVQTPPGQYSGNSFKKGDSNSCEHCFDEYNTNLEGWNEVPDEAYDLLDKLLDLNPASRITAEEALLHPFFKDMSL
How it was run: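 A2780 cells exposed for 4 h to a range of concentrations, then lysed in 50 mmol/L Tris-HCl pH 6.8, 1% SDS, 1 mmol/L DTT and sonicated 10 s. 15 µg protein per lane ([…]) was taken for Western blot with phospho-specific antibodies to MCM2 Ser40 and Ser53.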

SW48 = assay: Antiproliferative activity against human SW48 cells after 72 hrs by luciferase based assay; type: functional, cell-based; conditions: SW48, 72 h
How it was run: as §2

Cytochrome P450 2D6 = Cytochrome P450 2D6 (Homo sapiens, UniProt P10635); assay: Inhibition of human CYP2D6; type: ADME
Cytochrome P450 2D6, sequence (P10635 whole entry): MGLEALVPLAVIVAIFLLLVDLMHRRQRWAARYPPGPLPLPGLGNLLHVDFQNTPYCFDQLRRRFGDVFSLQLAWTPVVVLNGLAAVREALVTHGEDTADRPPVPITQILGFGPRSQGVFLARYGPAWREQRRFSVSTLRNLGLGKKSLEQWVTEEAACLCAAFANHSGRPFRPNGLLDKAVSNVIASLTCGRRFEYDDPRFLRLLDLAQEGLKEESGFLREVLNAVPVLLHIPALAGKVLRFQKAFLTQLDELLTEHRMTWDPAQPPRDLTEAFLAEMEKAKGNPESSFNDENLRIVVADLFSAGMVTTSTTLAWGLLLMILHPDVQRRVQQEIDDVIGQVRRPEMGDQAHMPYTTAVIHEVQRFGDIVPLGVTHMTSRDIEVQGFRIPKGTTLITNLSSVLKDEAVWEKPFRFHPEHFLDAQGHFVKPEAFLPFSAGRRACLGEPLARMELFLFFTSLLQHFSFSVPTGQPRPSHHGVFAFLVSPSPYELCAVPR

[6] = target: Cyclin-dependent kinase 9 (Homo sapiens, UniProt P50750); assay: Inhibition of CDK9
Cyclin-dependent kinase 9, sequence (P50750 whole entry): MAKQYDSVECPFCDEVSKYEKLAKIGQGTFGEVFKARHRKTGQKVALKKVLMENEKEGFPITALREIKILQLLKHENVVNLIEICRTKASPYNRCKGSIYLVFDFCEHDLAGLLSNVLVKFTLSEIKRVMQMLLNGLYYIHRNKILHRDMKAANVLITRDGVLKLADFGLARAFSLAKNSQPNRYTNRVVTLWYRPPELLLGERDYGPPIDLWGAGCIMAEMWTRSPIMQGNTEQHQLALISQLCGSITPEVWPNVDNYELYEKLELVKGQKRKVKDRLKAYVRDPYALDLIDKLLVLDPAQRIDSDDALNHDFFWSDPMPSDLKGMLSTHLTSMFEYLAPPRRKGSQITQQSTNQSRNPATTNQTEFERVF

[7] = Cmax in Beagle dog at 10 mg/kg, po administered as single dose; type: ADME, organism-based, Canis lupus familiaris; design: dose 10 mg/kg, route oral; conditions: in vivo
How it was run: as §1

[8] = Oral bioavailability in Beagle dog at 10 mg/kg administered as single dose; type: ADME, organism-based, Canis lupus familiaris; conditions: in vivo
How it was run: (§3)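 Overnight-fasted Beagle dogs, 2 per sex, in a crossover design: 5 mg/kg iv and 10 mg/kg po, two weeks apart, in 5% dextrose. Jugular blood was drawn up to 48 h, and urine was collected over 0–8, 8–24 and 24–48 h. Samples were assayed by LC/MS/MS and analysed noncompartmentally.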

Rattus norvegicus = assay: Antitumor activity against DMBA-induced mammary carcinoma in CD OFA rat assessed as duration of tumor stabilization maintenance at 20 mg/kg, po administered for 10 days; type: functional
How it was run: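 DMBA tumors induced in female CD OFA rats by single intragastric 20 mg DMBA in sesame oil; after about 50 days, rats with a mammary tumor of at least 1 cm given 20 mg/kg orally twice daily for 10 days in glucose solution, or vehicle; 10 per group; tumor volume by Vernier calipers.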

COLO 205 = assay: Antiproliferative activity against human COLO205 cells after 72 hrs by luciferase based assay; type: functional, cell-based; conditions: COLO 205, 72 h
[9] = target: RAC-alpha serine/threonine-protein kinase (Homo sapiens, UniProt P31749); assay: Inhibition of AKT1
RAC-alpha serine/threonine-protein kinase, sequence (P31749 whole entry): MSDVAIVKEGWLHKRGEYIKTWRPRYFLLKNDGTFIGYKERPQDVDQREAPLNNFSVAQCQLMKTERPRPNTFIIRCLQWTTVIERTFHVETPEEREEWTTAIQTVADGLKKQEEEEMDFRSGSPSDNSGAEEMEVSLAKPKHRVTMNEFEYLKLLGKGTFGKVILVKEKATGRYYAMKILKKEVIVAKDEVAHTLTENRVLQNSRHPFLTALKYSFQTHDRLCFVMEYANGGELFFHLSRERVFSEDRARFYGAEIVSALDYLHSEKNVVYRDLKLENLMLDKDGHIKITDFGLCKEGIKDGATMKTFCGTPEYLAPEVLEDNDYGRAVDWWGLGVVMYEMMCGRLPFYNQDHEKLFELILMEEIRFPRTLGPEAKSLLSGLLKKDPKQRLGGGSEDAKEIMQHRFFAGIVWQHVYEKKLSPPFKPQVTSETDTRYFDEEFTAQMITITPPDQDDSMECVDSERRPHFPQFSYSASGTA

NHDF = assay: Antiproliferative activity against human NHDF cells after 72 hrs by luciferase based assay; type: cell-based
[10] = Half life in nu/nu mouse at 10 mg/kg, po administered as single dose; type: ADME, organism-based; design: dose 10 mg/kg, route oral; conditions: in vivo
How it was run: as §1

[11] = Cmax in Wistar rat at 20 mg/kg, po administered as single dose; conditions: in vivo
[12] = target: Fibroblast growth factor receptor 1 (Homo sapiens, UniProt P11362); assay: Inhibition of FGFR1
Mus musculus = assay: Inhibition of human Cdc7 in human A2780 cells xenografted in CDI nu/nu mouse assessed as inhibition of Ser53 phosphorylation of Mcm2 protein at 60 mg/kg, po first dose administered at 6 hrs and second dose 3 hrs after first dose by Western blot; type: functional, organism-based; design: dose 60 mg/kg
How it was run: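 A2780 human ovarian carcinoma grown subcutaneously in CDI nu/nu mice. Two oral doses of 60 mg/kg were given within 6 h, the second 3 h after the first. Tumors were explanted and analysed by Western blot for MCM2 phosphorylated at Ser40 and Ser53, with total MCM2 and tubulin as loading controls. Vehicle-treated tumors served as controls.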

A2780 = assay: Antitumor activity against human A2780 cells xenografted in CDI nu/nu mouse assessed as tumor growth inhibition at 60 mg/kg, po administered for 10 days; type: functional; conditions: A2780, 240 h, read-out: TGI
[13] = target: Serine/threonine-protein kinase TAO3 (Homo sapiens, UniProt Q9H2K8); assay: Inhibition of TAO3
[14] = Tmax in Beagle dog at 10 mg/kg, po administered as single dose; type: ADME, organism-based, Canis lupus familiaris; design: dose 10 mg/kg, route oral; conditions: in vivo
How it was run: as §3

[15] = Cmax in Wistar rat at 10 mg/kg, iv administered as single dose; type: ADME, organism-based; design: dose 10 mg/kg, route intravenous; conditions: in vivo
How it was run: as §1

Insulin receptor = Insulin receptor (Homo sapiens, UniProt P06213); assay: Inhibition of IR
Insulin receptor, sequence (P06213 28-758 limits assumed): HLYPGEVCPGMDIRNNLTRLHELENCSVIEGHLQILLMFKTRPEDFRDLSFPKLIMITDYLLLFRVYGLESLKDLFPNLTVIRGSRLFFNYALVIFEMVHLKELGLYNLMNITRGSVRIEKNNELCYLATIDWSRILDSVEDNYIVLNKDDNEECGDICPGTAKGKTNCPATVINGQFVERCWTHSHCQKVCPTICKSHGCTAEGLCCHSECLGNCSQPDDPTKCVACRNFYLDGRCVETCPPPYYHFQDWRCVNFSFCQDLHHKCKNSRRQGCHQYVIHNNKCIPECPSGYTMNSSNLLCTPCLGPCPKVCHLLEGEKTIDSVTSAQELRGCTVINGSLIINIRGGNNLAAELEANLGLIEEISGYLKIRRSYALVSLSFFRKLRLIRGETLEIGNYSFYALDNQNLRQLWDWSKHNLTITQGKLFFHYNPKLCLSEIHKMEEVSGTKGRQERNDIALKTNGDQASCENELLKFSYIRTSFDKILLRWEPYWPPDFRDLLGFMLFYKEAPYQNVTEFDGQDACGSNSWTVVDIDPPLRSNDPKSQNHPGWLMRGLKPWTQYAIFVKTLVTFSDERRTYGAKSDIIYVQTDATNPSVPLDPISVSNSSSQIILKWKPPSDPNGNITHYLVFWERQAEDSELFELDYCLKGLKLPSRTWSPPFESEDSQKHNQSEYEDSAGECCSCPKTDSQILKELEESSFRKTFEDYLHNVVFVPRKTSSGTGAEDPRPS
Insulin receptor, sequence (P06213 763-1382 limits assumed): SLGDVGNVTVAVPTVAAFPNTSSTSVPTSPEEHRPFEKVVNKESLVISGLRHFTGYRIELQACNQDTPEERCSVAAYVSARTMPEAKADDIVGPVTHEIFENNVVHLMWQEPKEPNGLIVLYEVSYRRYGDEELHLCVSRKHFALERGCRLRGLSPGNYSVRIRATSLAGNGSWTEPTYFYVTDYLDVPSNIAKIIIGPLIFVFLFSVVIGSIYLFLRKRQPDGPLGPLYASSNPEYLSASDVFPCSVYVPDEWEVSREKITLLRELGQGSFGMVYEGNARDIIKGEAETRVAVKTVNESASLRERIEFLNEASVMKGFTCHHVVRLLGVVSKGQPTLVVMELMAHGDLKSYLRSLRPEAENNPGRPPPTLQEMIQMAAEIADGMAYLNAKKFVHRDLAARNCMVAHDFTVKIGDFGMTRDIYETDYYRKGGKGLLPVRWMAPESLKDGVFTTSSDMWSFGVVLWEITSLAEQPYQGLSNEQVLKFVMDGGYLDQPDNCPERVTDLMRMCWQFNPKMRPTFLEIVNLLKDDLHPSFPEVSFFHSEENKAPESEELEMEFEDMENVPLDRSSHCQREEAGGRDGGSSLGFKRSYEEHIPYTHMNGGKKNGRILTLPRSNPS

Aurora kinase A = Aurora kinase A (Homo sapiens, UniProt O14965); assay: Inhibition of AUR2
Aurora kinase A, sequence (O14965 whole entry): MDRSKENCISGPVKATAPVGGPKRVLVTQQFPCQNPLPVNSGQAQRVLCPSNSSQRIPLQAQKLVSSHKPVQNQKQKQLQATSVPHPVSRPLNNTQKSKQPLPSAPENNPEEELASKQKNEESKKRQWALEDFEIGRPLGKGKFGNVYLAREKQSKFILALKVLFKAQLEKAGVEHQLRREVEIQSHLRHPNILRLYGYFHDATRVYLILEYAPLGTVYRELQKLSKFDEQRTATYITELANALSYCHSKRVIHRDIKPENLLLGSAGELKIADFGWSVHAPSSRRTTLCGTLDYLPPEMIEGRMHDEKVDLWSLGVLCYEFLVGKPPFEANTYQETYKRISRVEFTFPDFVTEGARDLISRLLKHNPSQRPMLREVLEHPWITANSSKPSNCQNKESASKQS

[16] = Inhibition of PDGFR
[17] = Renal clearance in Wistar rat at 10 mg/kg, iv administered as single dose; type: ADME, organism-based, Kidney; design: dose 10 mg/kg, route intravenous; conditions: in vivo, read-out: CL_renal (converted)
How it was run: (§4)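 Overnight-fasted male Han-Wistar rats got a single 10 mg/kg iv dose in 5% dextrose, three per leg. Jugular blood was drawn from 0.083 to 24 h. Urine was collected over 0–6 and 6–24 h. Plasma and urine were assayed by LC/MS/MS and analysed noncompartmentally. Vss = CL·MRT.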

Cytochrome P450 2C19 = Cytochrome P450 2C19 (Homo sapiens, UniProt P33261); assay: Inhibition of human CYP2C19; type: ADME
Cytochrome P450 2C19, sequence (P33261 whole entry): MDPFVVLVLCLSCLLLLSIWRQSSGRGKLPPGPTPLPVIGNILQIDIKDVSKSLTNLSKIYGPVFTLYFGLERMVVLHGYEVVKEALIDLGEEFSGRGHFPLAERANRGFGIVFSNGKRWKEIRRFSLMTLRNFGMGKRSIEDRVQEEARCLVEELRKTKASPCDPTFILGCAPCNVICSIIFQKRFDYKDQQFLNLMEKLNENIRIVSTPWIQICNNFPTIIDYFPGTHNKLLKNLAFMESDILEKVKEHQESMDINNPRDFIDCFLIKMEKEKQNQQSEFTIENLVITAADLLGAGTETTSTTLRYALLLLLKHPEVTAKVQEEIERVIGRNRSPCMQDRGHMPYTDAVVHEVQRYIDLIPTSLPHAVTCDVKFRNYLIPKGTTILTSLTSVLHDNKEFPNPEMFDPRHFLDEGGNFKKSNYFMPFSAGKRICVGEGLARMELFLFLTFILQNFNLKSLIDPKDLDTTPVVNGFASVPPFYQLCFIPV

[18] = Volume of distribution at steady state in Wistar rat at 10 mg/kg, iv administered as single dose; type: ADME, organism-based; design: dose 10 mg/kg, route intravenous; conditions: in vivo, read-out: Vdss
How it was run: as §4

Nc1nccc(-c2cc3c([nH]2)[C@@H](CCF)CNC3=O)n1
half-life [1]: 6.2 h
AUC(0-inf) [2]: 9.5 µM·h
Cmax [3]: 8.9 µM
IC50 (OPM-2): 3700 nM
IC50 [4]: 1620 nM
MED [5]: 0.6 µM
IC50 (SW48): 900 nM
Activity (Cytochrome P450 2D6): Not Active
IC50 [6]: 28 nM
Cmax [7]: 5.5 µM
bioavailability [8]: 51%
Activity (Rattus norvegicus): 35 days
IC50 (COLO 205): 500 nM
IC50 [9]: > 4000 nM
IC50 (NHDF): 1600 nM
half-life [10]: 1 h
Cmax [11]: 2 µM
IC50 [12]: > 4000 nM
Activity (Mus musculus): Active
inhibition in vivo at 60 mg/kg (A2780): 68%
IC50 [13]: 126 nM
Tmax [14]: 0.3 h
Cmax [15]: 15.7 µM
IC50 (Insulin receptor): > 4000 nM
IC50 (Aurora kinase A): > 4000 nM
IC50 [16]: > 4000 nM
CL renal [17]: 18.3 mL/min/kg
Activity (Cytochrome P450 2C19): Not Active
Vd [18]: 2.1 L/kg
